This note sets out measurements from ChEMBL document CHEMBL5625189, “Discovery of new diaryl ether inhibitors against Mycobacterium tuberculosis targeting the minor portal of InhA” (Eur J Med Chem, 2023).

Structures are written as SMILES. Active and inactive are the calls of the source. No cut-off for these calls is given here. Some results are limits rather than exact numbers.

Data set [1] has as its target T1, Enoyl-[acyl-carrier-protein] reductase [NADH] (Mycobacterium tuberculosis, UniProt P9WGR1).
T1 sequence (P9WGR1 whole entry): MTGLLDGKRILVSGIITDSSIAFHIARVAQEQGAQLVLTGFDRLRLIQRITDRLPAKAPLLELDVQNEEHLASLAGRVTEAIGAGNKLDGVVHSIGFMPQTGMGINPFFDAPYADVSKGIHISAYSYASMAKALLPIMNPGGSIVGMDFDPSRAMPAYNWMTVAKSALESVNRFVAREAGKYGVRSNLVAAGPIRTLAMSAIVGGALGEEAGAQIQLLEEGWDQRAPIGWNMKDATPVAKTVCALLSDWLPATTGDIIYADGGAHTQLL
Put plainly: Inhibition of his6-tagged Mycobacterium tuberculosis InhA using trans-2-dodecenoyl-coenzyme as substrate in presence of […].

Data set [2] deals with Mycobacterium tuberculosis. In words: Antimycobacterial activity against Mycobacterium tuberculosis H37Rv assessed as reduction in microbial growth incubated for 6 days by broth dilution method. The settings on record: 144 h, time 6 day. In kind it is functional. The procedure, abridged: (§1)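 Mtb H37Rv pellicle cells dispersed with glass beads in 7H9-0.2% glycerol, clumps removed by low-speed spin; twofold serial dilutions (DMSO stocks 1 or 10 mM) in 7H9, inoculum OD600 0.1; 6 days at 37 °C, then MTT added, 1 day more; SDS solubilisation, OD 570 nm; MIC = lowest concentration inhibiting growth, ≥3 independent experiments.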
A general note: Dilution methods test growth across graded concentrations, often in twofold steps.

Data set [3] addresses T2, Enoyl-[acyl-carrier-protein] reductase [NADH] (Mycobacterium tuberculosis) (UniProt P9WGR1).
T2 sequence (whole entry): T1 sequence (P9WGR1 whole entry)
In words: Inhibition of his6-tagged Mycobacterium tuberculosis InhA using trans-2-dodecenoyl-coenzyme as substrate at 200 uM in presence of […] relative to control.

The target in data set [4] is T2, Enoyl-[acyl-carrier-protein] reductase [NADH] (Mycobacterium tuberculosis). Put plainly: Inhibition of his6-tagged Mycobacterium tuberculosis InhA using trans-2-dodecenoyl-coenzyme as substrate at 500 uM in presence of […] relative to control.
The target in data set [5] is T1, Enoyl-[acyl-carrier-protein] reductase [NADH]. Put plainly: Inhibition of Mycobacterium tuberculosis H37Rv InhA using trans-2-dodecenoyl-coenzyme A as substrate in presence of NADH.
In data set [6] the target is T2, Enoyl-[acyl-carrier-protein] reductase [NADH] (Mycobacterium tuberculosis). In words: Inhibition of his6-tagged Mycobacterium tuberculosis InhA using trans-2-dodecenoyl-coenzyme as substrate at 100 uM in presence of […] relative to control.
The target is the same in data set [7]. Put plainly: Inhibition of his6-tagged Mycobacterium tuberculosis InhA using trans-2-dodecenoyl-coenzyme as substrate at 50 uM in presence of […] relative to control.
The target is the same in data set [8]. In words: Inhibition of his6-tagged Mycobacterium tuberculosis InhA using trans-2-dodecenoyl-coenzyme as substrate at 10 uM in presence of […] relative to control.
Data set [9] is described as follows: Selectivity index, ratio of IC50 for cytotoxicity against human HCT-116 cells assessed as inhibition of cell growth to MIC for antimycobacterial activity against Mycobacterium tuberculosis H37Rv assessed as reduction in microbial growth. Format: toxicity, cell-based. The procedure, abridged: (§2)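 Selectivity index: IC50 on each human cell line (72 h SRB assay) divided by MIC against Mtb H37Rv (MTT microassay).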

Data set [10] in a line: Selectivity index, ratio of IC50 for cytotoxicity against human HepG2 cells assessed as inhibition of cell growth to MIC for antimycobacterial activity against Mycobacterium tuberculosis H37Rv assessed as reduction in microbial growth. In kind it is toxicity, cell-based. The procedure, abridged:
as §2

For the next data set, the system named is HCT-116. In words: Cytotoxicity against human HCT-116 cells assessed as inhibition of cell growth incubated for 72 hrs by SRB assay. In kind it is functional, cell-based. The settings on record: HCT-116, 72 h. A digest of the protocol: (§3)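 Seeded 24 h before dosing (HCT116 1500, CACO2 2500, HepG2 9000, WI38hTERT 3500 cells/well); HCT116 in DMEM high-glucose, others in MEM, 10% FBS (20% for CACO2); serial 2-fold dilutions for 72 h at 37 °C, 5% CO2; SRB staining, OD 490 nm; background-subtracted, normalized to untreated; duplicate points, ≥3 independent experiments; IC50 by four-parameter logistic fit.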
For orientation: In SRB staining, fixed cells bind dye roughly in proportion to their protein.

A further data set deals with Caco-2. In words: Cytotoxicity against human Caco-2 cells assessed as inhibition of cell growth incubated for 72 hrs by SRB assay. The conditions noted are these: Caco-2, 72 h. In kind it is functional, cell-based. The procedure, abridged: as §3
The subject of another data set is HepG2. In words: Cytotoxicity against human HepG2 cells assessed as inhibition of cell growth incubated for 72 hrs by SRB assay. Format: functional, cell-based. The conditions noted are these: HepG2, 72 h. A digest of the protocol:
as §3

Another data set has as its system WI-38. Put plainly: Cytotoxicity against human WI-38 cells assessed as inhibition of cell growth incubated for 72 hrs by SRB assay. The settings on record: WI-38, 72 h. In kind it is functional, cell-based. A digest of the protocol: as §3
Data set [11] in a line: Selectivity index, ratio of IC50 for cytotoxicity against human Caco-2 cells assessed as inhibition of cell growth to MIC for antimycobacterial activity against Mycobacterium tuberculosis H37Rv assessed as reduction in microbial growth. In kind it is toxicity, cell-based. The procedure, abridged:
as §2

Data set [12] is described as follows: Selectivity index, ratio of IC50 for cytotoxicity against human WI-38 cells assessed as inhibition of cell growth to MIC for antimycobacterial activity against Mycobacterium tuberculosis H37Rv assessed as reduction in microbial growth. Format: toxicity, cell-based. A digest of the protocol:
as §2

For data set [13], the system named is Mycobacterium tuberculosis. In words: Antimycobacterial activity against Mycobacterium tuberculosis H37Rv assessed as reduction in microbial growth. In kind it is functional. A digest of the protocol: as §1

Take `CCN(CC)c1ccc2cc(C(=O)NCc3cn(Cc4ccc(Oc5ccccc5)c(O)c4)nn3)c(=O)oc2c1`: in [1] (read-out: IC50), the half-maximal inhibitory concentration (IC50) is 3550 nM. The MIC in data set [2] is > 54 µg/mL.
For the molecule `C#CCOc1ccc2c(C)cc(=O)oc2c1`, the figures for the inhibition in data set [3] and in data set [4] were 37% and 90%, respectively.
`Cc1cc(=O)oc2cc(OCc3cnnn3Cc3ccc(Oc4ccccc4)c(O)c3)ccc12`: in data set [1] (read-out: IC50), the 50% inhibitory concentration (IC50) came out at 510 nM.
On to `C#CCNC(=O)c1cc2ccc(N(CC)CC)cc2oc1=O`, for which, in data set [4], the inhibition is 10%.
On to `O=c1ccc2ccc(OCc3cnnn3Cc3ccc(Oc4ccccc4)c(O)c3)cc2o1`, for which, in data set [1] (read-out: IC50), the IC50 came to 630 nM.
Consider `O=c1ccc2ccc(OCc3cn(Cc4ccc(Oc5ccccc5)c(O)c4)nn3)cc2o1`, for which the IC50 in [1] (read-out: IC50) came to 163 nM. Also, the minimal inhibitory concentration (MIC) in [2] was determined as 2.2 µg/mL.
As to `[N-]=[N+]=NCc1ccc(Oc2ccccc2)c(O)c1`, the concentration for half-maximal inhibition (IC50) in data set [1] (read-out: IC50) is 843 nM.
Regarding `CN(C)S(=O)(=O)c1ccc(NCc2cn(Cc3ccc(Oc4ccccc4)c(O)c3)nn2)c2nonc12`, the IC50 in [1] (read-out: IC50) is 733 nM. For the same molecule, the MIC in data set [2] was > 52 µg/mL.
For the molecule `Oc1cc2ccc1Oc1ccc(cc1)CCc1ccc(c(O)c1)Oc1ccc(cc1)CC2`, the IC50 in data set [5] was found to be 4700 nM.
As for `C#CCOc1ccc2ccc(=O)oc2c1`, the inhibition in data set [3] turned out to be 99%; in data set [6] it was 30%.
For the molecule `CCCCCCc1ccc(Oc2ccc(Cn3cc(CNC(=O)c4cc5ccc(N(CC)CC)cc5oc4=O)nn3)cc2)c(O)c1`, the inhibition in [7] amounted to 53.7%; in [8], 31.5%. In [2], the minimum inhibitory concentration (MIC) is > 60 µg/mL.
As for `O=[N+]([O-])c1ccc(NCc2cn(Cc3ccc(Oc4ccccc4)c(O)c3)nn2)c2nonc12`, the half-maximal inhibitory concentration (IC50) in [1] (read-out: IC50) is 459 nM. For the same molecule, the minimum inhibitory concentration (MIC) in [2] came to 4.6 µg/mL.
On the same counts, the results for `O=C(NCc1cn(Cc2ccc(Oc3ccccc3)c(O)c2)nn1)c1cc2cc(O)ccc2oc1=O` are 844 nM and > 4.8 µg/mL.
With `CCCCCCc1ccc(Oc2ccc(Cn3cc(CNc4ccc([N+](=O)[O-])c5nonc45)nn3)cc2)c(O)c1`, the selectivity ratio in data set [9] is 3.5; in [10], 10.8; in [11], 10.5; in [12] it was 21.2. The inhibition was 32.3% in data set [7] and 11.4% in data set [8]. The minimum inhibitory concentration (MIC) in data set [2] turned out to be 1.4 µg/mL. Besides, the IC50 in the data set on HCT-116 turned out to be 8700 nM; with Caco-2, 26100 nM; in the data set on HepG2, 26900 nM; in the data set on WI-38, 52900 nM.
For the molecule `C#CCNC(=O)c1cc2ccccc2oc1=O`, the inhibition entry in [3] is “inactive”.
Consider `Cc1cc(=O)oc2cc(OCc3cn(Cc4ccc(Oc5ccccc5)c(O)c4)nn3)ccc12`, for which the selectivity ratio is 19.1 in [9], 24.8 in data set [10], 20 in data set [11] and > 80 in [12]. The half-maximal inhibitory concentration (IC50) in data set [1] (read-out: IC50) is 205 nM; in the data set on HCT-116 it was 23900 nM; in the data set on Caco-2, 25000 nM; in the data set with HepG2 it was 31000 nM; in the data set on WI-38, > 100000 nM. Besides, the MIC in data set [2] came to 0.6 µg/mL.
For `O=c1ccc2ccc(OCc3cn(Cc4ccc(Oc5ccccc5O)cc4)nn3)cc2o1`, the inhibition in [7] was 10%. The minimal inhibitory concentration (MIC) in [2] was 2.2 µg/mL.
In the case of `CCN(CC)c1ccc2c(OCc3cn(Cc4ccc(Oc5ccccc5)c(O)c4)nn3)cc(=O)oc2c1`, the selectivity ratio came to 0.4 in [9], 1.3 in data set [10], 0.9 in [11] and 0.5 in [12]. In addition, the IC50 in data set [1] (read-out: IC50) was 54 nM; with HCT-116 it was 530 nM; in the data set with Caco-2 it was 1100 nM; in the data set with HepG2, 1600 nM; with WI-38 it was 600 nM. Moreover, the minimum inhibitory concentration (MIC) in [2] was 0.7 µg/mL.
Take `C#CCOc1cc(=O)oc2ccccc12`: in data set [4], the inhibition entry is “inactive”.
For `COc1ccc2cc(C(=O)NCc3cn(Cc4ccc(Oc5ccccc5)c(O)c4)nn3)c(=O)oc2c1`, in [1] (read-out: IC50), the half-inhibitory concentration (IC50) worked out at 345 nM. Moreover, the minimum inhibitory concentration (MIC) in data set [2] was > 5 µg/mL.
`O=C(NCc1cn(Cc2ccc(Oc3ccccc3)c(O)c2)nn1)c1cc2ccccc2oc1=O`: the concentration for half-maximal inhibition (IC50) in data set [1] (read-out: IC50) was 598 nM. The MIC in data set [2] came to 4.7 µg/mL.
For the molecule `O=C(O)c1cn(C2CC2)c2cc(N3CCNCC3)c(F)cc2c1=O` [CIPROFLOXACIN], the IC50 entry in [1] is on record as “Not Active”. Further, the MIC in data set [2] was found to be 0.8 µg/mL.
With `O=c1cc(OCc2cn(Cc3ccc(Oc4ccccc4)c(O)c3)nn2)c2ccccc2o1`, the IC50 in data set [1] (read-out: IC50) amounted to 181 nM. The minimal inhibitory concentration (MIC) in data set [2] is 2.2 µg/mL.
As for `COc1cccc2cc(C(=O)NCc3cn(Cc4ccc(Oc5ccccc5)c(O)c4)nn3)c(=O)oc12`, the IC50 in data set [1] (read-out: IC50) was found to be 740 nM. Besides, in data set [2], the minimum inhibitory concentration (MIC) came to 5 µg/mL.
With `CCCCCCCCc1ccc(Oc2ccccc2)c(O)c1`, the MIC in data set [13] came out at 6.4 µM.

For orientation: IC50 means the concentration that inhibits the measured activity by half. By MIC is commonly meant the least concentration at which growth counts as inhibited. Broadly, the inhibition is the drop in the measured response relative to a control, in per cent.
